From ChEMBL document CHEMBL4406821, “Novel dual inhibitors targeting CDK4 and VEGFR2 synergistically suppressed cancer progression and angiogenesis” (Eur J Med Chem, 2019) come the findings set out here.

The source made the active and inactive calls. The calls are words filed in the database; no cut-off is given here.

Data set [1] concerns T47D. Description: Inhibition of colony formation in human T47D cells at 40 nM incubated for 5 days by crystal violet staining based light microscopy. It counts as functional, cell-based. The method, boiled down: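 MDA-MB-231, T-47D, SiHa and HeLa cells seeded at 4×10^3/well and cultured with varying concentrations of drug or vehicle for 5 days. Fixed in 20% methanol, stained with 0.5% crystal violet, photographed under light microscopy. DMEM (T-47D) with 10% FBS, 37°C, 5% CO2.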

Data set [2] has as its target MAPK/MAK/MRK overlapping kinase (Homo sapiens) (UniProt Q9UQ07). Description: Inhibition of recombinant human MOK (1 to 343 residues) at 1 uM using RSRSRSRSRSRSRSR as substrate incubated for 40 mins in presence of [gamma-33P]-ATP by scintillation counting method relative to control.
Data set [3] concerns the target cAMP-dependent protein kinase catalytic subunit PRKX (Homo sapiens) (UniProt P51817). Put plainly: Inhibition of recombinant human full length PrKX at 1 uM using RRRLSFAEPG as substrate incubated for 40 mins in presence of [gamma-33P]-ATP by scintillation counting method relative to control.
The target of data set [4] is Protein-tyrosine kinase 2-beta (Homo sapiens) (UniProt Q14289). Description: Inhibition of recombinant human full length PYK2 at 1 uM using poly(Glu, Tyr) 4:1 as substrate incubated for 40 mins in presence of [gamma-33P]-ATP by scintillation counting method relative to control.
Sequence of Protein-tyrosine kinase 2-beta (Homo sapiens) (Q14289 whole entry, looked up): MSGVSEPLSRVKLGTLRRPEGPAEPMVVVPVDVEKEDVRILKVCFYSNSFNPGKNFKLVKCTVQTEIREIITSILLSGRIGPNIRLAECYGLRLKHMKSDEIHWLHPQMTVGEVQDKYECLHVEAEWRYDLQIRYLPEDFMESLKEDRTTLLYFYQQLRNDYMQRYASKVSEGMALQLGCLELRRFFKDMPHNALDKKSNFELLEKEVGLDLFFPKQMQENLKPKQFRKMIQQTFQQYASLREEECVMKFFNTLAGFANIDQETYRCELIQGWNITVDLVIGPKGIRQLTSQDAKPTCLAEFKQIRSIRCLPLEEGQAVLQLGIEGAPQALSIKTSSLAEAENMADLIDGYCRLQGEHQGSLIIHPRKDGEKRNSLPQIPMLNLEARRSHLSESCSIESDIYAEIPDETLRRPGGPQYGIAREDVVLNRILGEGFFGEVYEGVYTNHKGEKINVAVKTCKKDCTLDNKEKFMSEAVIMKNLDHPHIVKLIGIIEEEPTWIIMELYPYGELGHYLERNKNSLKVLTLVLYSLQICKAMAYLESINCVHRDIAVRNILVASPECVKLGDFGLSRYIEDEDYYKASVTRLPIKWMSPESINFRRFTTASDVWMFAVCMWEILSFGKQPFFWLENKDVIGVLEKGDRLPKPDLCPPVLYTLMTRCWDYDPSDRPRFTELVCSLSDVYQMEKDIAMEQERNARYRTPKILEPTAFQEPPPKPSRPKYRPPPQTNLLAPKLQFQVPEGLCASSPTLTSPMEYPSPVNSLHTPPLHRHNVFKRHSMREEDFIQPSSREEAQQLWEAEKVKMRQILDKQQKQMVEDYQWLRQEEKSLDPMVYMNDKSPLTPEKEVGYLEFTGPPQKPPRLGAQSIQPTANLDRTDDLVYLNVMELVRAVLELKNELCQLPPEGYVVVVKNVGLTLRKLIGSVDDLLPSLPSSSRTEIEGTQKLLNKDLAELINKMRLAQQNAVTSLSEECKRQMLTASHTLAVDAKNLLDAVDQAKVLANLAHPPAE
In data set [5] the target is Platelet-derived growth factor receptor alpha (Homo sapiens) (UniProt P16234). Put plainly: Inhibition of recombinant human PDGFRalpha (550 to end residues) at 1 uM using poly(Glu, Tyr) 4:1 as substrate incubated for 40 mins in presence of [gamma-33P]-ATP by scintillation counting method relative to control. The method, boiled down: (§1)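 Tested at a single 1 uM in an outsourced commercial kinase-profiling panel, read as percent inhibition. Each value is the mean of two independent experiments.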

In data set [6] the target is PAS domain-containing serine/threonine-protein kinase (Homo sapiens) (UniProt Q96RG2). Description: Inhibition of recombinant human PASK (995 to end residues) at 1 uM using KKLNRTLSFAEPG as substrate incubated for 40 mins in presence of [gamma-33P]-ATP by scintillation counting method relative to control.
Sequence of PAS domain-containing serine/threonine-protein kinase (Homo sapiens) (Q96RG2 whole entry, the tested form may be a part): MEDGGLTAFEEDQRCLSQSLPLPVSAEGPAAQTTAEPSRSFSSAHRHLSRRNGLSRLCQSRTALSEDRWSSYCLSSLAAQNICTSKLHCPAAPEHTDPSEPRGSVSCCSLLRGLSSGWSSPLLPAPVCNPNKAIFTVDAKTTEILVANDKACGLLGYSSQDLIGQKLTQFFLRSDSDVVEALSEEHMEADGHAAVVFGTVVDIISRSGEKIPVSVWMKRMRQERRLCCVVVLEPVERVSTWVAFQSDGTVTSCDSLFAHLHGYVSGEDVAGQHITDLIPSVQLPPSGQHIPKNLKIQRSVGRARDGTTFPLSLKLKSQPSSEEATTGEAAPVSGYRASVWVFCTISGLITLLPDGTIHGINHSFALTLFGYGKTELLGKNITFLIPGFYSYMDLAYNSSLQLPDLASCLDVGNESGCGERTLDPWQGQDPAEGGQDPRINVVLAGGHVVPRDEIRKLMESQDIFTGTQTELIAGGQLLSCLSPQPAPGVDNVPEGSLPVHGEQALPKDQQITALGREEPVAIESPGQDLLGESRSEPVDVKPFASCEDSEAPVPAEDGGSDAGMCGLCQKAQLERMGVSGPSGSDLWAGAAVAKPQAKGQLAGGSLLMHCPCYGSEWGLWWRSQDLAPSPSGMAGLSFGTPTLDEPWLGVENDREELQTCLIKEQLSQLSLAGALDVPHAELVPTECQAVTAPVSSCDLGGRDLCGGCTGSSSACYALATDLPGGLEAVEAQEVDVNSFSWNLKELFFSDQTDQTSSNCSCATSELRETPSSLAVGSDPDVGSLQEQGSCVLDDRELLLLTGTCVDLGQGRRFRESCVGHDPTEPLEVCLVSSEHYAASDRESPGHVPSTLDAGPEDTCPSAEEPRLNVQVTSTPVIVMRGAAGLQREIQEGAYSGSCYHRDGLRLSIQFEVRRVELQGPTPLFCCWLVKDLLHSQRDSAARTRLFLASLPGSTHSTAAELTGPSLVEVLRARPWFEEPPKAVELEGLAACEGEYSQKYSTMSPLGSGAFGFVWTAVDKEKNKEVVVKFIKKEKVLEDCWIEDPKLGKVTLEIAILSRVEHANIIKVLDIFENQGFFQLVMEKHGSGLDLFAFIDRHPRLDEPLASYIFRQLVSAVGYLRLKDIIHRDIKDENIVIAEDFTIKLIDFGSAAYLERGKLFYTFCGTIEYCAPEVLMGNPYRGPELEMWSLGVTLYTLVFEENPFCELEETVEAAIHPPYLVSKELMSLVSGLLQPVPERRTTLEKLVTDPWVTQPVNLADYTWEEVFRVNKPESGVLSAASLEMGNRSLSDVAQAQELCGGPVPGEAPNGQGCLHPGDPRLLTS
The target of data set [7] is Aurora kinase C (Homo sapiens) (UniProt Q9UQB9). Description: Inhibition of recombinant human Aurora-C (35 to end residues) at 1 uM using AKRRRLSSLRA as substrate incubated for 40 mins in presence of [gamma-33P]-ATP by scintillation counting method relative to control. The method, boiled down:
(§2)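 Kinase panel profiling at 1 μM performed by Eurofins KinaseProfiler; percent inhibition reported as mean of two independent experiments.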

In data set [8] the target is Serine/threonine-protein kinase 32C (Homo sapiens) (UniProt Q86UX6). Put plainly: Inhibition of recombinant human full length STK32C at 1 uM using casein as substrate incubated for 40 mins in presence of [gamma-33P]-ATP by scintillation counting method relative to control.
The target in data set [9] is Transcription initiation factor TFIID subunit 1-like (Homo sapiens) (UniProt Q8IZX4). Description: Inhibition of recombinant human TAF1L (1428 to end residues) at 1 uM using RRRFRPASPLRGPPK as substrate incubated for 40 mins in presence of [gamma-33P]-ATP by scintillation counting method relative to control. The method, boiled down:
as §1

In data set [10] the target is Serine/threonine-protein kinase PAK 4 (Homo sapiens) (UniProt O96013). Description: Inhibition of recombinant human PAK4 (295 to end residues) at 1 uM using myelin basic protein as substrate incubated for 40 mins in presence of [gamma-33P]-ATP by scintillation counting method relative to control.
Sequence of Serine/threonine-protein kinase PAK 4 (Homo sapiens) (O96013 whole entry, looked up): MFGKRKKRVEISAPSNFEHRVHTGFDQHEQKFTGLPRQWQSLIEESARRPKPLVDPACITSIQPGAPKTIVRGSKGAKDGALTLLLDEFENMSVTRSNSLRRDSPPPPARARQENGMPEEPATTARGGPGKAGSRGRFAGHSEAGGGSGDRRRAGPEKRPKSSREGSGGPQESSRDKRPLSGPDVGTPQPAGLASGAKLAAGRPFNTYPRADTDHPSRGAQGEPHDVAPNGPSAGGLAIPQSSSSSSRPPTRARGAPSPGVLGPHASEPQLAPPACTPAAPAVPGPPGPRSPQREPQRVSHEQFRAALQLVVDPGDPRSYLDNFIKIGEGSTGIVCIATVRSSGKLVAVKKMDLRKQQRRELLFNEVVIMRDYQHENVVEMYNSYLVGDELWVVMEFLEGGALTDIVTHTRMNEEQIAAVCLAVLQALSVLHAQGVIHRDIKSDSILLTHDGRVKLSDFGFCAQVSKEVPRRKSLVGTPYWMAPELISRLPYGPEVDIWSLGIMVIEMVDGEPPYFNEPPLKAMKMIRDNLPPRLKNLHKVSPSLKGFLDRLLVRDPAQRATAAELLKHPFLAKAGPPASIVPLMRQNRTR
Data set [11] has as its target Platelet-derived growth factor receptor beta (Homo sapiens) (UniProt P09619). Put plainly: Inhibition of recombinant human PDGFRbeta (557 to end residues) at 1 uM using poly(Glu, Tyr) 4:1 as substrate incubated for 40 mins in presence of [gamma-33P]-ATP by scintillation counting method relative to control.
Data set [12] can be described thus: Toxicity in NOD/SCID BALB/c mouse xenografted with human SiHa cells assessed as effect on blood parameter by measuring neutrophils content at 40 mg/kg, po administered once two days for 4 times by hematology analyzer. It counts as organism-based. As to conditions: in vivo. (Xenograft models place foreign cells or tissue in a host animal.)
Data set [13] deals with T47D. Description: Induction of apoptosis in human T47D cells assessed as decrease in Bcl2 expression at 20 to 40 nM incubated for 48 hrs by Western blot analysis. Format: functional, cell-based. The method, boiled down:
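Cancer cells were exposed to graded concentrations for 48 h, washed three times in PBS and lysed in RIPA buffer. Immunoblots were probed with anti-Rb, anti-phospho-Rb, anti-Ki67 and anti-Bcl-2, each at 1:1000. β-actin served as loading control.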
For orientation: Immunoblotting shows a protein as a band on a membrane.

The target in data set [14] is Fibroblast growth factor receptor 2 (Homo sapiens) (UniProt P21802). Put plainly: Inhibition of recombinant human FGFR2 (456 to 770 residues) at 1 uM using poly(Glu, Tyr) 4:1 as substrate incubated for 40 mins in presence of [gamma-33P]-ATP by scintillation counting method relative to control.
Sequence of Fibroblast growth factor receptor 2 (Homo sapiens) (P21802 22-821 limits assumed): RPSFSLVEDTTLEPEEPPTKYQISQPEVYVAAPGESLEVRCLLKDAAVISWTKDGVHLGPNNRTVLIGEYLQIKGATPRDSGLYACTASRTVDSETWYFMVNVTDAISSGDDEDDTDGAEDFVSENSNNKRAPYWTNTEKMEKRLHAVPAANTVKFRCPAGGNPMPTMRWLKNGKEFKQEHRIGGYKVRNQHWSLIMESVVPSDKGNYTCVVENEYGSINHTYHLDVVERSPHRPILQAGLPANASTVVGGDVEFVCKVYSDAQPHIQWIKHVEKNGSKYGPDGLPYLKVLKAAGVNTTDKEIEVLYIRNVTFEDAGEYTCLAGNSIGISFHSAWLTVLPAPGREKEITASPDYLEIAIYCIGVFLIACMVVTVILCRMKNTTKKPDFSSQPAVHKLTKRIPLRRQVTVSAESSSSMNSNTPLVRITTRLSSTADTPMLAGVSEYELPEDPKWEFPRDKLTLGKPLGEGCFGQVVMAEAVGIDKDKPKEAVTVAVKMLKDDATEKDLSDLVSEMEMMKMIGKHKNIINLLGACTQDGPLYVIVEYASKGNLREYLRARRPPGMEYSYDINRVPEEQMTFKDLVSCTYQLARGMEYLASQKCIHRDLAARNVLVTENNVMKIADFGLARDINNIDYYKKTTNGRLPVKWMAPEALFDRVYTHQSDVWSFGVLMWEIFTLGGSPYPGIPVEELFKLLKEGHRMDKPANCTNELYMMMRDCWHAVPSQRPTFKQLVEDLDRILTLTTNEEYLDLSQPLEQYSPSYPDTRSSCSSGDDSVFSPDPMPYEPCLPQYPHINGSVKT
In another data set the test system is HeLa. Description: Induction of apoptosis in human HeLa cells assessed as increase in late apoptotic cells at 20 to 40 nM incubated for 48 hrs by annexin V FITC and propidium iodide staining based flow cytometry. It counts as functional, cell-based. Summed up: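 Cells were treated for 48 h, stained with FITC Annexin V and PI, and analyzed by flow cytometry to count early and late apoptotic cells.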

The nature of data set [15]: Oral bioavailability in Sprague-Dawley rat at 10 mg/kg by HPLC-MS analysis. As to conditions: in vivo. It counts as ADME, organism-based.
The test system of data set [16] is T47D. Put plainly: Induction of apoptosis in human T47D cells assessed as increase in early apoptotic cells at 20 to 40 nM incubated for 48 hrs by annexin V FITC and propidium iodide staining based flow cytometry. It counts as functional, cell-based. The method, boiled down: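 Annexin V-FITC/PI double staining with flow-cytometric readout. MDA-MB-231, T-47D, SiHa and HeLa cells were treated with graded concentrations for 48 h. MDA-MB-231 and T-47D were grown in DMEM and SiHa in 1640 medium, each with 10% FBS and 1% penicillin/streptomycin at 37°C under 5% CO2. Early- and late-stage apoptotic fractions were scored.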

The target in data set [17] is Mitogen-activated protein kinase kinase kinase 3 (Homo sapiens) (UniProt Q99759). Put plainly: Inhibition of recombinant human full length MEKK3 at 1 uM using myelin basic protein as substrate incubated for 40 mins in presence of [gamma-33P]-ATP by scintillation counting method relative to control.
Sequence of Mitogen-activated protein kinase kinase kinase 3 (Homo sapiens) (Q99759 whole entry, the tested form may be a part): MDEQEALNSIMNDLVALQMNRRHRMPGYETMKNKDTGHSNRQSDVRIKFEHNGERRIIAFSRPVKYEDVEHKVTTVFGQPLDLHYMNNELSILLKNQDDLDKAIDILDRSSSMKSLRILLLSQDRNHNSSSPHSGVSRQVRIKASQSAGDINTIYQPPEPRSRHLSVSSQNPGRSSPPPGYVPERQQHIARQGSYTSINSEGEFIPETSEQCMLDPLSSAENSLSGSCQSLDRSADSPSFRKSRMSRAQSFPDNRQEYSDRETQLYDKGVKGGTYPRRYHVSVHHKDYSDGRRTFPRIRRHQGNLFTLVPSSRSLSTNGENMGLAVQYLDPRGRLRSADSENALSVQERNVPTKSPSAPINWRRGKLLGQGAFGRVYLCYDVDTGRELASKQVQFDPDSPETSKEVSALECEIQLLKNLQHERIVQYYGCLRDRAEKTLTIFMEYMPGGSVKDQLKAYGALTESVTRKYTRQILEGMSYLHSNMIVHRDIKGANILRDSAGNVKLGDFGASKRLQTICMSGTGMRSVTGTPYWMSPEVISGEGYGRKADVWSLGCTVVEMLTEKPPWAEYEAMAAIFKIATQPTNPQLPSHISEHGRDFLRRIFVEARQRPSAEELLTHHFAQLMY
Data set [18] concerns the target Serine/threonine-protein kinase 26 (Homo sapiens) (UniProt Q9P289). Put plainly: Inhibition of recombinant human MST4 (4 to 304 residues) at 1 uM using RLGRDKYKTLRQIRQ as substrate incubated for 40 mins in presence of [gamma-33P]-ATP by scintillation counting method relative to control.
Data set [19] has as its target Epithelial discoidin domain-containing receptor 1 (Homo sapiens) (UniProt Q08345). Put plainly: Inhibition of recombinant human DDR1 (492 to end residues) at 1 uM using KKKSPGEYVNIEFG as substrate incubated for 40 mins in presence of [gamma-33P]-ATP by scintillation counting method relative to control. The method, boiled down:
as §2

The subject of data set [20] is Tyrosine-protein kinase BTK (Homo sapiens), Q06187 [R28H]. Description: Inhibition of recombinant full length human BTK R28H mutant at 1 uM using LSNLYHQGKFLQT as substrate incubated for 40 mins in presence of [gamma-33P]-ATP by scintillation counting method relative to control. The method, boiled down:
as §1

The term inhibition denotes the change of the read-out against control, counted positive when it falls. Broadly, the bioavailability is dose-corrected exposure relative to a reference, in per cent. Low values mean little systemic uptake, high ones much systemic uptake.

Sequence of Serine/threonine-protein kinase 26 (Homo sapiens) (Q9P289 2-416 limits assumed): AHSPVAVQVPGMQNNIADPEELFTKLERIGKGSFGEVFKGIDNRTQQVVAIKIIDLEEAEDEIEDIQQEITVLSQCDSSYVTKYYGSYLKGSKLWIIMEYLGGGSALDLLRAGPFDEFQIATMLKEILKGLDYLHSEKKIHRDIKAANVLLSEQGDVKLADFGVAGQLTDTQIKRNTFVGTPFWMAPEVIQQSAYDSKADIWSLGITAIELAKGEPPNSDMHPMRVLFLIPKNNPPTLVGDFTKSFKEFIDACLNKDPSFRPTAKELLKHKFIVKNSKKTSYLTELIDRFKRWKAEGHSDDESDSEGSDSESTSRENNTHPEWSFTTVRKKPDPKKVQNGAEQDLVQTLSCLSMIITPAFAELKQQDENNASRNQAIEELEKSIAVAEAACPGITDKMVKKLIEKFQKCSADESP
Sequence of Aurora kinase C (Homo sapiens) (Q9UQB9 whole entry): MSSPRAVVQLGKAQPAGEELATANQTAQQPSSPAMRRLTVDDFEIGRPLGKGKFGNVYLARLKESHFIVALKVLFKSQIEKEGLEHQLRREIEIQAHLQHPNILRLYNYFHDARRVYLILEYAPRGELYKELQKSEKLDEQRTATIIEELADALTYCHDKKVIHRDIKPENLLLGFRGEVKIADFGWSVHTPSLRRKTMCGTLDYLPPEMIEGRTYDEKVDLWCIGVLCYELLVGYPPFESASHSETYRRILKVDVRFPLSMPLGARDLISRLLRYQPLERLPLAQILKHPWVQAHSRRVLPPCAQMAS

Regarding `COc1cc2nccc(Oc3ccc(NC(=O)C4(C(=O)Nc5ccc(F)cc5)CC4)cc3)c2cc1OC` [CABOZANTINIB], in the data set with T47D [1], the inhibition result was “Active”.

On to `Cc1ccc(NC(=O)C2(C(=O)Nc3ccc(Nc4ncc(F)c(-c5cc(F)c6nc(C)n(C(C)C)c6c5)n4)cc3)CC2)cc1`, for which the inhibition in data set [2] came to 25%; in [3] it was 43%; in [4] it was 73%; in [5] it was 0%; in data set [6] it was 19%; in data set [7], 9%. The inhibition in data set [8] came to 5%; in data set [9], 0%; in data set [10], 50%; in data set [11], 6%; in [14], 4%; in data set [17], 78%. Further, the inhibition in data set [18] is 48%; in [19] it was 73%; in data set [20], 0%. In addition, in [12], the Activity result is listed as “Non-Toxic”. For the same compound, the result with T47D [13], with HeLa and in the data set with T47D [16] was Active. The compound further registered a bioavailability in [15] of 60%.
